Compound activity (PubChem)
An excerpt weighted towards active compounds, which were near 1.9% of everything screened.
M4 antag = human M4 muscarinic receptor antagonists, primary screen, CHO cells, Fluo-8 calcium fluorescence; inhibition, % at 3 µM; hit rate 0.73% among 360,000; CHO-hM4 cells, ACh EC80; AID 624125, 2012; Muscarinic acetylcholine receptor M4 (Homo sapiens), P08173;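 active = inhibition above its plate's cutoff, the mean inhibition of sample wells plus 3 SD, cut at about 27% in these data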;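 also: 0% = acetylcholine EC80 with DMSO and 100% = DMSO without agonist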
Target sequence (P08173 whole entry, looked up): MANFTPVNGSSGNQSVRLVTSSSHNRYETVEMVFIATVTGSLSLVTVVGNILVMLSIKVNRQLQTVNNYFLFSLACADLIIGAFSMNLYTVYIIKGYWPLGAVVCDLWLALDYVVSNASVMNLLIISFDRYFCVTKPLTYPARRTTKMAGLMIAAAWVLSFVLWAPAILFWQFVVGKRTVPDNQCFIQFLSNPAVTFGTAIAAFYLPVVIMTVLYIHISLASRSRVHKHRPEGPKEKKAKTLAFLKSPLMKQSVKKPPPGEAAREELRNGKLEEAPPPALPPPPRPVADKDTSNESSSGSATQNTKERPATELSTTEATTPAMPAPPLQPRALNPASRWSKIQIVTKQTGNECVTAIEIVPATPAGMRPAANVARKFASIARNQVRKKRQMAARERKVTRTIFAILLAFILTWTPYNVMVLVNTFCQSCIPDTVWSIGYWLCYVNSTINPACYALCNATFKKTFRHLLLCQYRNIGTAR
CHRM5 antagonist = human M5 muscarinic receptor antagonists, primary screen, CHO cells, Fluo-8 calcium fluorescence | hit rate 0.59% among 360,000 | Muscarinic acetylcholine receptor M5 (Homo sapiens), P08912 | inhibition, % at 3 µM | CHO-hM5 cells, ACh EC80;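 active = inhibition above a per-plate cutoff, the mean of that plate's test compounds plus 3 SD, cut at about 27% in these data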;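 also: 0% = acetylcholine EC80 with DMSO and 100% = DMSO without agonist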
M5 PAM = human M5 muscarinic receptor positive allosteric modulators, primary screen, CHO-K1 cells, Fluo-8 calcium fluorescence | CHO-K1 hM5, ACh EC20 PAM; 0% = ACh EC20, 100% = ACh EC100 | Muscarinic acetylcholine receptor M5 (Homo sapiens), P08912 | hit rate 0.3% among 360,000 | activation, % at 3 µM | AID 624038, 2012;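 active = activation above the run cutoff, the mean activation of all test compounds plus 3 SD, cut at about 18% in these data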
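System – CHO-K1 hM5 cells · Compound – 3 µM, single dose · Incubation – compound preincubation 140 s before EC20 acetylcholine addition · Technique – Fluo-8 calcium fluorescence · Measure – Max/basal fluorescence ratio as % of EC20–EC100 ACh window · Benchmarks – low control EC20 acetylcholine (0%), high control EC100 acetylcholine (100%) · Replication – singlicate, one well per test compound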
M5 ag = human M5 muscarinic receptor agonists, primary screen, CHO-K1 cells, Fluo-8 calcium fluorescence; AID 624037, 2012; hit rate 0.19% among 360,000; activation, % at 3 µM; Muscarinic acetylcholine receptor M5 (Homo sapiens), P08912; CHO-K1 hM5 cells; 0% DMSO wells, 100% maximal acetylcholine response;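 active = activation above the run's mean over test compounds plus 3 SD, cut at about 23% in these data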;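 also: signal is peak over basal fluorescence ratio across the kinetic read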
M4 PAM = human M4 muscarinic receptor positive allosteric modulators, primary screen, CHO-K1 cells, Fluo-8 calcium fluorescence; CHO-K1 hM4/Gqi5, ACh EC20; 0% = ACh EC20, 100% = maximal ACh; hit rate 0.4% among 360,000; Muscarinic acetylcholine receptor M4 (Homo sapiens), P08173; activation, % at 3 µM;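 active = activation above its plate's cutoff, the mean activation of sample wells plus 3 SD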
M4 ag = human M4 muscarinic receptor agonists, primary screen, CHO-K1 cells, Fluo-8 calcium fluorescence | CHO-K1 hM4/Gqi5; vehicle 0%, full acetylcholine response 100% | activation, % at 3 µM | hit rate 0.14% among 360,000;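 active = activation above the run mean over all test wells plus 3 SD, cut at about 32% in these data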;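 also: peak over basal fluorescence ratio per well then scaled between controls; 0% = DMSO wells and 100% = acetylcholine at EC100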
The depositor's hits bear a star.

SMILES	M4 antag	CHRM5 antagonist	M5 PAM	M5 ag	M4 PAM	M4 ag
COc1ccccc1NC(=O)Cn1nnc(-c2ccccc2NS(=O)(=O)c2ccccc2)n1	7.4	34.0*	-17.3	0.4	-30.3	15.3
CCc1nc2ccc(C(=O)NCCc3ccccn3)cn2c1N(CCC(C)C)CCN(C)C	-4.3	3.5	-0.4	-1.6	2.8	0.7
COc1ccc(-n2cc(CNCc3cccnc3)c(-c3cccc(F)c3)n2)cc1	-6.2	7.0	0.8	-0.4	4.0	4.7
CCN(CC)c1ccc2nc3ccc(N)cc3[n+](-c3ccccc3)c2c1	6.0	4.3	4.4	-6.3	-2.3	2.9
O=C1CCCCCCC(=O)[C@H](O)C[C@H](c2ccccc2)O1	-4.2	4.3	-5.6	2.8	4.2	1.3
Cc1cc2cc(CNC(=O)c3ccc(S(=O)(=O)N4CCCCC4)cc3)ccc2n1C	15.9	-0.2	-7.6	2.0	-7.4	6.5
Nc1ccc(O)c(-c2nc3ccccc3s2)c1	4.2	5.5	-4.2	-1.2	-1.8	0.3
CCOc1ccc2c(c1)N(C(=O)CN1C(=O)CCC1=O)C(C)(C)C=C2C	-5.5	-4.9	3.3	-6.7	9.6	-1.9
CC(=O)Nc1cccc(C(=O)N2CCN(Cc3ccccc3)CC2)c1	-0.5	0.5	6.1	2.8	20.1*	2.6
COC(=O)[C@]12CCCCC=C1N(Cc1cccc3ccccc13)C(=O)[C@H](CC(=O)N1CCSCC1)C2	18.6	14.4	-16.3	5.8	-10.9	19.7
CC(C)C[C@@H](COCc1cccc(Cl)c1)N1CCN(C(=O)c2ccc(C(F)(F)F)cc2)CCC1=O	4.3	17.2	-11.2	-2.9	-2.6	3.4
COc1ccc(OC)c(/C=C2/Sc3ccccc3C2=O)c1	18.6	42.6*	-23.3	63.0*	-5.1	27.4
O=C1c2cccc3c(N4CCCCC4)ccc(c23)C(=O)N1c1ccccc1O	34.7*	34.5*	-19.8	27.8*	-17.1	39.2*
CCCn1c(=S)[nH]c2cc(C(=O)NCC3CCCO3)ccc2c1=O (stereo not given)	7.2	4.2	-5.3	3.8	-2.2	4.4
Cc1cc(C)n(/N=C/c2ccccc2O)c(=O)c1	8.8	-19.0	25.1*	3.1	10.5	1.3
COC(=O)c1ccc(NC(=O)Nc2ccc([N+](=O)[O-])cc2)cc1	13.5	34.6*	-22.9	4.5	-8.8	17.6
O=C(Nc1ccc(Cl)cc1)Nc1nc(-c2ccccc2O)cs1	29.3*	35.6*	-30.7	7.7	-22.5	17.7
CC(C)(C)c1ccc(OCC(O)CS(=O)(=O)c2ccccn2)cc1 (stereo not given)	-11.0	-7.8	-1.6	3.5	3.0	12.8
CC1C(=O)NN=C1C(=O)N/N=C\c1ccc(O)cc1O (stereo not given)	-33.9	-6.4	5.5	-2.7	28.6*	1.5
C/C(CC1CC(COCC(C)C)OC1=O)=N\Nc1nc(-c2ccccc2)cs1 (stereo not given)	29.9*	0.7	-1.6	0.0	-1.3	0.6
COc1cc(OC)nc(Nc2nc(C(N)Cc3ccc(C(F)(F)F)cc3)cs2)n1 (stereo not given)	12.6	16.8	5.1	10.0	8.2	27.5
O=C(Nc1ccnn1C1CCN(C(=O)c2cccc(C(F)(F)F)c2)CC1)C1CC1	-7.8	11.0	0.8	-2.6	21.3*	2.3
CCc1ccc(NC(=O)CS(=O)CC(=O)NCC2OCCc3ccccc32)cc1 (stereo not given)	-5.1	-1.4	3.2	-4.5	-0.4	0.3
Cc1cc2cc(CNC(=O)c3ccc(S(=O)(=O)N4CCCC4)cc3)ccc2n1C	35.0*	7.9	-6.5	-0.7	-15.1	2.8
